Measured values: ChEMBL document CHEMBL4706643 (J Med Chem, 2021)

Experiments:
[1] = Intrinsic clearance in human liver microsomes at 1 uM preincubated for 5 mins followed by NADPH addition and measured upto 60 mins by LC-MS analysis; format: ADME, Microsome; conditions: read-out: CLH
In short: (§1)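 Human or mouse liver microsomes, final 1 mg/mL in 0.05 M phosphate buffer pH 7.4; compound final 1 μM, preincubated 37 °C 5 min, started with 1 mM NADPH; sampled at 0, 5, 15, 30, 60 min, methanol quench, −20 °C 1 h, centrifuged, supernatant by LC–MS.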

[2] = Intrinsic clearance in rat liver microsomes at 1 uM preincubated for 5 mins followed by NADPH addition and measured upto 60 mins by LC-MS analysis; format: ADME, Microsome; conditions: time 65 min, read-out: CLH
[3] = Intrinsic clearance in mouse liver microsomes at 1 uM preincubated for 5 mins followed by NADPH addition and measured upto 60 mins by LC-MS analysis; format: ADME, Microsome; conditions: read-out: CLH; in short: as §1
[4] = tested on: Hepatitis B virus; assay: Antiviral activity against HBV infected in human HepG2-NTCP cells assessed as reduction in HBeAg secretion cells inoculated with virus for 4 hrs at room temperature and 37 degree C for 24 hrs followed inoculum changed with PMM medium for every 2 days until day 5 post infection by ELISA; format: functional, organism-based

| Compound | microsomal CLint at 1 µM [1] [µL/min/mg] | microsomal CLint at 1 µM [2] [µL/min/mg] | microsomal CLint at 1 µM [3] [µL/min/mg] | IC50 [4] [nM] |
| --- | --- | --- | --- | --- |
| CC[C@@H]1NC(=O)[C@H]([C@@H]2O[C@H](Sc3cccc(OCc4ccccc4)c3)C[C@H]2C)N(C)C(=O)[C@H](C(C)C)N(C)C(=O)[C@H](CC(C)C)N(C)C(=O)[C@H](CC(C)C)N(C)C(=O)[C@@H](C)NC(=O)[C@H](C)NC(=O)[C@H](CC(C)C)N(C)C(=O)[C@H](C(C)C)NC(=O)[C@H](CC(C)C)N(C)C(=O)CN(C)C1=O | 7.7 | 3 | 2.1 | – |
| CC[C@@H]1NC(=O)[C@H]([C@@H]2O[C@@H](Sc3ccc(Cl)c(OC)c3)C[C@H]2C)N(C)C(=O)[C@H](C(C)C)N(C)C(=O)[C@H](CC(C)C)N(C)C(=O)[C@H](CC(C)C)N(C)C(=O)[C@@H](C)NC(=O)[C@H](C)NC(=O)[C@H](CC(C)C)N(C)C(=O)[C@H](C(C)C)NC(=O)[C@H](CC(C)C)N(C)C(=O)CN(C)C1=O | 14.8 | 2 | 3.3 | 101 |
| CCCCc1ccc(S[C@H]2C[C@@H](C)[C@H]([C@H]3C(=O)N[C@@H](CC)C(=O)N(C)CC(=O)N(C)[C@@H](CC(C)C)C(=O)N[C@@H](C(C)C)C(=O)N(C)[C@@H](CC(C)C)C(=O)N[C@@H](C)C(=O)N[C@H](C)C(=O)N(C)[C@@H](CC(C)C)C(=O)N(C)[C@@H](CC(C)C)C(=O)N(C)[C@@H](C(C)C)C(=O)N3C)O2)cc1 | 6.1 | 4 | 2.5 | 262 |
| CC[C@@H]1NC(=O)[C@H]([C@@H]2O[C@@H](Sc3cccc(OCc4ccc(F)cc4C)c3)C[C@H]2C)N(C)C(=O)[C@H](C(C)C)N(C)C(=O)[C@H](CC(C)C)N(C)C(=O)[C@H](CC(C)C)N(C)C(=O)[C@@H](C)NC(=O)[C@H](C)NC(=O)[C@H](CC(C)C)N(C)C(=O)[C@H](C(C)C)NC(=O)[C@H](CC(C)C)N(C)C(=O)CN(C)C1=O | – | 0.8 | 7.1 | 122 |
| CC[C@@H]1NC(=O)[C@H]([C@@H]2O[C@@H](Sc3cc(Cl)cc(OC)c3)C[C@H]2C)N(C)C(=O)[C@H](C(C)C)N(C)C(=O)[C@H](CC(C)C)N(C)C(=O)[C@H](CC(C)C)N(C)C(=O)[C@@H](C)NC(=O)[C@H](C)NC(=O)[C@H](CC(C)C)N(C)C(=O)[C@H](C(C)C)NC(=O)[C@H](CC(C)C)N(C)C(=O)CN(C)C1=O | 4.2 | – | 2.2 | 116 |
| CC[C@@H]1NC(=O)[C@H]([C@@H]2O[C@@H](Sc3cccc(OCc4ccncc4)c3)C[C@H]2C)N(C)C(=O)[C@H](C(C)C)N(C)C(=O)[C@H](CC(C)C)N(C)C(=O)[C@H](CC(C)C)N(C)C(=O)[C@@H](C)NC(=O)[C@H](C)NC(=O)[C@H](CC(C)C)N(C)C(=O)[C@H](C(C)C)NC(=O)[C@H](CC(C)C)N(C)C(=O)CN(C)C1=O | – | – | – | 382 |
| CC[C@@H]1NC(=O)[C@H]([C@@H]2O[C@@H](Sc3cccc(NC)c3)C[C@H]2C)N(C)C(=O)[C@H](C(C)C)N(C)C(=O)[C@H](CC(C)C)N(C)C(=O)[C@H](CC(C)C)N(C)C(=O)[C@@H](C)NC(=O)[C@H](C)NC(=O)[C@H](CC(C)C)N(C)C(=O)[C@H](C(C)C)NC(=O)[C@H](CC(C)C)N(C)C(=O)CN(C)C1=O | – | – | – | 1200 |
| CC[C@@H]1NC(=O)[C@H]([C@@H]2O[C@@H](Oc3cccc(OCc4ccccc4)c3)C[C@H]2C)N(C)C(=O)[C@H](C(C)C)N(C)C(=O)[C@H](CC(C)C)N(C)C(=O)[C@H](CC(C)C)N(C)C(=O)[C@@H](C)NC(=O)[C@H](C)NC(=O)[C@H](CC(C)C)N(C)C(=O)[C@H](C(C)C)NC(=O)[C@H](CC(C)C)N(C)C(=O)CN(C)C1=O | – | – | – | 344 |
| CC[C@@H]1NC(=O)[C@H]([C@@H]2O[C@@H](Sc3ccc(OC)c(OC)c3)C[C@H]2C)N(C)C(=O)[C@H](C(C)C)N(C)C(=O)[C@H](CC(C)C)N(C)C(=O)[C@H](CC(C)C)N(C)C(=O)[C@@H](C)NC(=O)[C@H](C)NC(=O)[C@H](CC(C)C)N(C)C(=O)[C@H](C(C)C)NC(=O)[C@H](CC(C)C)N(C)C(=O)CN(C)C1=O | – | – | – | 346 |
| CC[C@@H]1NC(=O)[C@H]([C@@H]2O[C@@H](Sc3c(OC)cccc3OC)C[C@H]2C)N(C)C(=O)[C@H](C(C)C)N(C)C(=O)[C@H](CC(C)C)N(C)C(=O)[C@H](CC(C)C)N(C)C(=O)[C@@H](C)NC(=O)[C@H](C)NC(=O)[C@H](CC(C)C)N(C)C(=O)[C@H](C(C)C)NC(=O)[C@H](CC(C)C)N(C)C(=O)CN(C)C1=O | – | – | – | 2170 |
| CC[C@@H]1NC(=O)[C@H]([C@@H]2OC(OC)C[C@H]2C)N(C)C(=O)[C@H](C(C)C)N(C)C(=O)[C@H](CC(C)C)N(C)C(=O)[C@H](CC(C)C)N(C)C(=O)[C@@H](C)NC(=O)[C@H](C)NC(=O)[C@H](CC(C)C)N(C)C(=O)[C@H](C(C)C)NC(=O)[C@H](CC(C)C)N(C)C(=O)CN(C)C1=O (stereo not given in full) | – | – | – | 13500 |
| CC[C@@H]1NC(=O)[C@H]([C@@H]2OCC[C@H]2C)N(C)C(=O)[C@H](C(C)C)N(C)C(=O)[C@H](CC(C)C)N(C)C(=O)[C@H](CC(C)C)N(C)C(=O)[C@@H](C)NC(=O)[C@H](C)NC(=O)[C@H](CC(C)C)N(C)C(=O)[C@H](C(C)C)NC(=O)[C@H](CC(C)C)N(C)C(=O)CN(C)C1=O | – | – | – | > 10000 |
| CC[C@@H]1NC(=O)[C@H]([C@@H]2O[C@@H](Sc3ccc(C)cc3)C[C@H]2C)N(C)C(=O)[C@H](C(C)C)N(C)C(=O)[C@H](CC(C)C)N(C)C(=O)[C@H](CC(C)C)N(C)C(=O)[C@@H](C)NC(=O)[C@H](C)NC(=O)[C@H](CC(C)C)N(C)C(=O)[C@H](C(C)C)NC(=O)[C@H](CC(C)C)N(C)C(=O)CN(C)C1=O | – | – | – | 281 |
| CC[C@@H]1NC(=O)[C@H]([C@@H]2O[C@@H](Sc3cccc(OCc4ccc(=O)n(C)c4)c3)C[C@H]2C)N(C)C(=O)[C@H](C(C)C)N(C)C(=O)[C@H](CC(C)C)N(C)C(=O)[C@H](CC(C)C)N(C)C(=O)[C@@H](C)NC(=O)[C@H](C)NC(=O)[C@H](CC(C)C)N(C)C(=O)[C@H](C(C)C)NC(=O)[C@H](CC(C)C)N(C)C(=O)CN(C)C1=O | – | – | – | 480 |
| CC[C@@H]1NC(=O)[C@H]([C@@H]2O[C@@H](Sc3cccc(OCc4ccc(F)cc4Cl)c3)C[C@H]2C)N(C)C(=O)[C@H](C(C)C)N(C)C(=O)[C@H](CC(C)C)N(C)C(=O)[C@H](CC(C)C)N(C)C(=O)[C@@H](C)NC(=O)[C@H](C)NC(=O)[C@H](CC(C)C)N(C)C(=O)[C@H](C(C)C)NC(=O)[C@H](CC(C)C)N(C)C(=O)CN(C)C1=O | – | – | – | 403 |
| CC[C@@H]1NC(=O)[C@H]([C@@H]2O[C@@H](Sc3cccc(OCc4ccccn4)c3)C[C@H]2C)N(C)C(=O)[C@H](C(C)C)N(C)C(=O)[C@H](CC(C)C)N(C)C(=O)[C@H](CC(C)C)N(C)C(=O)[C@@H](C)NC(=O)[C@H](C)NC(=O)[C@H](CC(C)C)N(C)C(=O)[C@H](C(C)C)NC(=O)[C@H](CC(C)C)N(C)C(=O)CN(C)C1=O | – | – | – | 317 |
| CC[C@@H]1NC(=O)[C@H]([C@@H]2OC(OCC(=O)OC)C[C@H]2C)N(C)C(=O)[C@H](C(C)C)N(C)C(=O)[C@H](CC(C)C)N(C)C(=O)[C@H](CC(C)C)N(C)C(=O)[C@@H](C)NC(=O)[C@H](C)NC(=O)[C@H](CC(C)C)N(C)C(=O)[C@H](C(C)C)NC(=O)[C@H](CC(C)C)N(C)C(=O)CN(C)C1=O (stereo not given in full) | – | – | – | > 10000 |
| C=C(C)C1C[C@@H](C)[C@H]([C@H]2C(=O)N[C@@H](CC)C(=O)N(C)CC(=O)N(C)[C@@H](CC(C)C)C(=O)N[C@@H](C(C)C)C(=O)N(C)[C@@H](CC(C)C)C(=O)N[C@@H](C)C(=O)N[C@H](C)C(=O)N(C)[C@@H](CC(C)C)C(=O)N(C)[C@@H](CC(C)C)C(=O)N(C)[C@@H](C(C)C)C(=O)N2C)O1 (stereo not given in full) | – | – | – | > 10000 |
| CC[C@@H]1NC(=O)[C@H]([C@@H]2O[C@@H](Sc3cc(Cl)cc(OCc4ccc(F)cc4)c3)C[C@H]2C)N(C)C(=O)[C@H](C(C)C)N(C)C(=O)[C@H](CC(C)C)N(C)C(=O)[C@H](CC(C)C)N(C)C(=O)[C@@H](C)NC(=O)[C@H](C)NC(=O)[C@H](CC(C)C)N(C)C(=O)[C@H](C(C)C)NC(=O)[C@H](CC(C)C)N(C)C(=O)CN(C)C1=O | – | – | – | 417 |
| CC[C@@H]1NC(=O)[C@H]([C@@H]2O[C@@H](Sc3nccc(C(F)(F)F)n3)C[C@H]2C)N(C)C(=O)[C@H](C(C)C)N(C)C(=O)[C@H](CC(C)C)N(C)C(=O)[C@H](CC(C)C)N(C)C(=O)[C@@H](C)NC(=O)[C@H](C)NC(=O)[C@H](CC(C)C)N(C)C(=O)[C@H](C(C)C)NC(=O)[C@H](CC(C)C)N(C)C(=O)CN(C)C1=O | – | – | – | 4960 |
| CC[C@@H]1NC(=O)[C@H]([C@@H]2O[C@@H](Sc3cccc(OCc4cccc(F)c4)c3)C[C@H]2C)N(C)C(=O)[C@H](C(C)C)N(C)C(=O)[C@H](CC(C)C)N(C)C(=O)[C@H](CC(C)C)N(C)C(=O)[C@@H](C)NC(=O)[C@H](C)NC(=O)[C@H](CC(C)C)N(C)C(=O)[C@H](C(C)C)NC(=O)[C@H](CC(C)C)N(C)C(=O)CN(C)C1=O | – | – | – | 197 |
| CC[C@@H]1NC(=O)[C@H]([C@@H]2O[C@H](Sc3ccc(OC)cc3)C[C@H]2C)N(C)C(=O)[C@H](C(C)C)N(C)C(=O)[C@H](CC(C)C)N(C)C(=O)[C@H](CC(C)C)N(C)C(=O)[C@@H](C)NC(=O)[C@H](C)NC(=O)[C@H](CC(C)C)N(C)C(=O)[C@H](C(C)C)NC(=O)[C@H](CC(C)C)N(C)C(=O)CN(C)C1=O | – | – | – | 1700 |
| CC[C@@H]1NC(=O)[C@H]([C@@H]2O[C@@H](Sc3cccc(OCC4CCOCC4)c3)C[C@H]2C)N(C)C(=O)[C@H](C(C)C)N(C)C(=O)[C@H](CC(C)C)N(C)C(=O)[C@H](CC(C)C)N(C)C(=O)[C@@H](C)NC(=O)[C@H](C)NC(=O)[C@H](CC(C)C)N(C)C(=O)[C@H](C(C)C)NC(=O)[C@H](CC(C)C)N(C)C(=O)CN(C)C1=O | – | – | – | 249 |
